The subject of assay [1] is Plasmodium falciparum. Nature of the assay: Binding affinity to Plasmodium falciparum 20S proteasome beta 5 subunit assessed as half-life using fluorogenic peptide Ac-WLA-AMC as substrate in presence of PA28alpha by fluorescence based microplate reader assay.
Assay [2] addresses Proteasome Macropain subunit (Homo sapiens) (UniProt P49721). Nature of the assay: Binding affinity to human 20S constitutive proteasome beta 2 subunit assessed as half-life using fluorogenic peptide Ac-WLR-AMC as substrate in presence of PA28alpha by fluorescence based microplate reader assay.
The subject of assay [3] is Plasmodium falciparum. Nature of the assay: Inhibition of proteasome in Plasmodium falciparum trophozoite stage transfected with GFP-DD assessed as reduction in GFP-DD fusion protein degradation at 0.02 to 0.5 uM incubated for 3 hrs in absence of Shield-1 by Western blot analysis. The following applies: dose 0.02-0.5 µM. In a few lines:
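GFP-DD reporter parasites were held in Shield-1 for 24 h, washed out, then treated as trophozoites (5% hematocrit, 5% parasitemia) with compound for 3 h at 37°C. […] Representative of four independent experiments.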
A general note: In western blotting, separated proteins are transferred to a membrane and probed.

The test system of assay [4] is Plasmodium falciparum. Nature of the assay: Inhibition of proteasome in Plasmodium falciparum trophozoite stage transfected with GFP-DD assessed as reduction in GFP-DD fusion protein degradation at 0.2 to 0.5 uM incubated for 3 hrs in absence of Shield-1 by Western blot analysis. To be noted: dose 0.2-0.5 µM. The method in brief: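 GFP-DD reporter parasites were held in Shield-1 for 24 h, then washed out. Trophozoites at 5% hematocrit and 5% parasitemia were exposed to compound for 3 h at 37°C. Saponin-isolated parasites were lysed and blotted with anti-GFP (1:1000), with anti-PfBiP as loading control. Representative of four independent experiments.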

Active and inactive are the calls of the source. The calls are words filed in the database; no cut-off is given here.

Sequence of Proteasome Macropain subunit (Homo sapiens) (P49721 whole entry, the tested form may be a part): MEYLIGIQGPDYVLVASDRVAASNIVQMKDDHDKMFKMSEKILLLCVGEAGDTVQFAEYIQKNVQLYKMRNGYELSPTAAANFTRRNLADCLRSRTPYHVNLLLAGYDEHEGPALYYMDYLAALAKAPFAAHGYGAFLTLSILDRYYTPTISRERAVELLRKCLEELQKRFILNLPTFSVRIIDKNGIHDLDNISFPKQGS

In the case of `CC(C)C[C@H](NC(=O)[C@H](Cc1ccccc1)NC(=O)Cc1ccc(O)cc1)B(O)O`, the figures for the T1/2 (in the assay on Plasmodium falciparum [1]; in assay [2]) were 65 min and 2 min, respectively. Also, the inhibition result with Plasmodium falciparum [3] was “Active”.
Consider `CC(=O)N1CCC[C@@H]1C(=O)N[C@@H](C)C(=O)N[C@@H](Cc1ccccc1)B(O)O`, for which the inhibition result in the assay on Plasmodium falciparum [4] is “Active”.

These data come from ChEMBL document CHEMBL4680111, “Target Validation and Identification of Novel Boronate Inhibitors of the Plasmodium falciparum Proteasome” (J Med Chem, 2018).
